{
  "source": "paper PMC4203514",
  "about": "(Autophagy, 2014)",
  "assay_type_in_all_cases": "in vivo, human",
  "key": {"[1]": {"experiment": "Population pharmacokinetics of HCQ in whole blood", "settings": "for Vd/F: human, oral, Vc/F, apparent central volume of distribution", "summary_of_the_method": "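Whole blood was sampled in sodium heparin pre-dose and at 2, 4, 8 and 12 wk and 6 mo, then stored at −70 °C. Samples were assayed in duplicate by HPLC-MS/MS with a deuterated internal standard against a 1/x-weighted linear curve (1–5000 ng/mL; LLOQ 1.0 ng/mL). One- and two-compartment first-order models were fitted by nonlinear mixed-effects (Lindstrom-Bates) with log-normal inter-individual variability. Precision came from 1000 bootstrap runs, and individual parameters were used for profile simulations.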"}, "[2]": {"system": "peripheral blood mononuclear cells", "experiment": "PK-PD CART analysis of HCQ peak concentration versus AV accumulation in PBMC", "summary_of_the_method": "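Exploratory classification and regression trees analysis used 26 patients with complete PK and PD data. The target was change in PBMC AV count from baseline to 2 wk. Predictors were Cmin, Cmax and AUC, taken from model-simulated individual blood profiles. The PK-PD relationship was also examined after 4 wk of combined therapy. The Cmax threshold was tested by Kruskal-Wallis (medians) and Kolmogorov-Smirnov two-sample tests.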"}, "[3]": {"system": "patients with advanced solid tumors", "experiment": "Treatment-related adverse events by grade", "summary_of_the_method": "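Patients who took at least one dose of the oral test compound, given with a dose-intense oral alkylating agent, were evaluable for toxicity. Adverse events were graded by NCI Common Toxicity Criteria v3.0, and haematological toxicities were attributed to the alkylating agent. Complete blood counts were done weekly for the first 6 wk and biweekly thereafter. Treatment ran in 28 d cycles.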"}, "[4]": {"settings": "population PK, 1000 bootstrap runs"}, "[5]": {"settings": "population PK, whole blood, 35 patients"}},
  "data": [
    {"smiles": "CCN(CCO)CCCC(C)Nc1ccnc2cc(Cl)ccc12", "note": "(centres unmarked) [HCQ, hydroxychloroquine]", "values": [
      {"measurement": "Vd/F", "setting": "[1]; whole blood, bootstrap estimate, population PK, 1000 bootstrap runs", "value": 500, "unit": "L"},
      {"measurement": "Vd/F", "setting": "[1]; whole blood, model estimate, population PK, 35 patients", "value": 486, "unit": "L"},
      {"measurement": "Cl/F, apparent oral clearance, bootstrap estimate", "setting": "[1]; [4]", "value": 10.085, "unit": "L/h"},
      {"measurement": "Ka, absorption rate constant, bootstrap estimate", "setting": "[1]; [4]", "value": 0.999, "unit": "h⁻¹"},
      {"measurement": "Vp/F, apparent peripheral volume of distribution, bootstrap estimate", "setting": "[1]; [4]", "value": 1400.415, "unit": "L"},
      {"measurement": "Cl/F, apparent oral clearance, model estimate", "setting": "[1]; [5]", "value": 9.975, "unit": "L/h"},
      {"measurement": "Ka, absorption rate constant, model estimate", "setting": "[1]; [5]", "value": 0.998, "unit": "h⁻¹"},
      {"measurement": "Vp/F, apparent peripheral volume of distribution, model estimate", "setting": "[1]; [5]", "value": 1406.52, "unit": "L"},
      {"measurement": "Time to steady-state HCQ blood concentration, on average", "setting": "[1]; simulated for individual patients with final PK model, (16 d)", "value": 400, "unit": "h"},
      {"measurement": "Threshold HCQ Cmax that correlated with AV accumulation (CART)", "setting": "[2]; after 2 wk of single agent HCQ, 26 patients", "value": 1554, "unit": "ng/mL"},
      {"measurement": "Threshold HCQ Cmax for AV change (CART)", "setting": "[2]; baseline to 4 wk of combined therapy (TMZ + HCQ), 21 patients", "value": 856, "unit": "ng/mL"},
      {"measurement": "Median AV change from baseline to 2 wk", "setting": "[2]; patients with Cmax above 1554 ng/mL (n = 18), IQR -0.45, 1.37", "value": 0.89},
      {"measurement": "Median AV change from baseline to 2 wk", "setting": "[2]; patients with Cmax below 1554 ng/mL (n = 8), IQR −1.35, 0.03", "value": "−0.21"},
      {"measurement": "Abdominal fullness G1/G2", "setting": "[3]; All patients, HCQ with TMZ", "value": "2 (6) No. (%)"},
      {"measurement": "Abdominal pain G1/G2", "setting": "[3]; All patients, HCQ with TMZ", "value": "2 (6) No. (%)"},
      {"measurement": "Anemia G1/G2", "setting": "[3]; All patients, HCQ with TMZ", "value": "1 (3) No. (%)"},
      {"measurement": "Anemia G3/G4", "setting": "[3]; All patients, HCQ with TMZ", "value": "1 (3) No. (%)"},
      {"measurement": "Anorexia G1/G2", "setting": "[3]; All patients, HCQ with TMZ", "value": "13 (35) No. (%)"},
      {"measurement": "Bradycardia G1/G2", "setting": "[3]; All patients, HCQ with TMZ", "value": "2 (6) No. (%)"},
      {"measurement": "Constipation G1/G2", "setting": "[3]; All patients, HCQ with TMZ", "value": "8 (22) No. (%)"},
      {"measurement": "Diarrhea G1/G2", "setting": "[3]; All patients, HCQ with TMZ", "value": "9 (24) No. (%)"},
      {"measurement": "Dizziness G1/G2", "setting": "[3]; All patients, HCQ with TMZ", "value": "2 (6) No. (%)"},
      {"measurement": "Dyspepsia G1/G2", "setting": "[3]; All patients, HCQ with TMZ", "value": "2 (6) No. (%)"},
      {"measurement": "Headaches G1/G2", "setting": "[3]; All patients, HCQ with TMZ", "value": "3 (8) No. (%)"},
      {"measurement": "Hypotension G1/G2", "setting": "[3]; All patients, HCQ with TMZ", "value": "3 (8) No. (%)"},
      {"measurement": "Leukopenia G3/G4", "setting": "[3]; All patients, HCQ with TMZ", "value": "1 (3) No. (%)"},
      {"measurement": "Lymphopenia G1/G2", "setting": "[3]; All patients, HCQ with TMZ", "value": "5 (14) No. (%)"},
      {"measurement": "Lymphopenia G3/G4", "setting": "[3]; All patients, HCQ with TMZ", "value": "5 No. (%)"},
      {"measurement": "Myalgias G1/G2", "setting": "[3]; All patients, HCQ with TMZ", "value": "2 (6) No. (%)"},
      {"measurement": "Nausea G1/G2", "setting": "[3]; All patients, HCQ with TMZ", "value": "24 (65) No. (%)"},
      {"measurement": "Nausea G3/G4", "setting": "[3]; All patients, HCQ with TMZ", "value": "1 (3) No. (%)"},
      {"measurement": "Neutropenia G3/G4", "setting": "[3]; All patients, HCQ with TMZ", "value": "2 (6) No. (%)"},
      {"measurement": "Pruritus G1/G2", "setting": "[3]; All patients, HCQ with TMZ", "value": "4 (12) No. (%)"},
      {"measurement": "Rash G1/G2", "setting": "[3]; All patients, HCQ with TMZ", "value": "3 (8) No. (%)"},
      {"measurement": "Rash G3/G4", "setting": "[3]; All patients, HCQ with TMZ", "value": "1 (3) No. (%)"},
      {"measurement": "Taste change G1/G2", "setting": "[3]; All patients, HCQ with TMZ", "value": "2 (6) No. (%)"},
      {"measurement": "Thrombocytopenia G1/G2", "setting": "[3]; All patients, HCQ with TMZ", "value": "5 (14) No. (%)"},
      {"measurement": "Thrombocytopenia G3/G4", "setting": "[3]; All patients, HCQ with TMZ", "value": "2 (6) No. (%)"},
      {"measurement": "Vomiting G3/G4", "setting": "[3]; All patients, HCQ with TMZ", "value": "1 (3) No. (%)"},
      {"measurement": "Abdominal fullness G1/G2", "setting": "[3]; HCQ 200 mg (n = 3) with TMZ", "value": "1 (33) No. (%)"},
      {"measurement": "Anorexia G1/G2", "setting": "[3]; HCQ 200 mg (n = 3) with TMZ", "value": "1 (33) No. (%)"},
      {"measurement": "Constipation G1/G2", "setting": "[3]; HCQ 200 mg (n = 3) with TMZ", "value": "1 (33) No. (%)"},
      {"measurement": "Fatigue G1/G2", "setting": "[3]; HCQ 200 mg (n = 3) with TMZ", "value": "1 (33) No. (%)"},
      {"measurement": "Lymphopenia G1/G2", "setting": "[3]; HCQ 200 mg (n = 3) with TMZ", "value": "1 (33) No. (%)"},
      {"measurement": "Lymphopenia G3/G4", "setting": "[3]; HCQ 200 mg (n = 3) with TMZ", "value": "1 (33) No. (%)"},
      {"measurement": "Nausea G1/G2", "setting": "[3]; HCQ 200 mg (n = 3) with TMZ", "value": "1 (33) No. (%)"},
      {"measurement": "Vomiting G1/G2", "setting": "[3]; HCQ 200 mg (n = 3) with TMZ", "value": "1 (33) No. (%)"},
      {"measurement": "Abdominal fullness G1/G2", "setting": "[3]; HCQ 400 mg (n = 4) with TMZ", "value": "1 (25) No. (%)"},
      {"measurement": "Anorexia G1/G2", "setting": "[3]; HCQ 400 mg (n = 4) with TMZ", "value": "1 (25) No. (%)"},
      {"measurement": "Diarrhea G1/G2", "setting": "[3]; HCQ 400 mg (n = 4) with TMZ", "value": "1 (25) No. (%)"},
      {"measurement": "Fatigue G1/G2", "setting": "[3]; HCQ 400 mg (n = 4) with TMZ", "value": "2 (50) No. (%)"},
      {"measurement": "Hypotension G1/G2", "setting": "[3]; HCQ 400 mg (n = 4) with TMZ", "value": "1 (25) No. (%)"},
      {"measurement": "Lymphopenia G3/G4", "setting": "[3]; HCQ 400 mg (n = 4) with TMZ", "value": "2 (50) No. (%)"},
      {"measurement": "Myalgias G1/G2", "setting": "[3]; HCQ 400 mg (n = 4) with TMZ", "value": "1 (25) No. (%)"},
      {"measurement": "Nausea G1/G2", "setting": "[3]; HCQ 400 mg (n = 4) with TMZ", "value": "4 (100) No. (%)"},
      {"measurement": "Thrombocytopenia G1/G2", "setting": "[3]; HCQ 400 mg (n = 4) with TMZ", "value": "1 (25) No. (%)"},
      {"measurement": "Vomiting G1/G2", "setting": "[3]; HCQ 400 mg (n = 4) with TMZ", "value": "3 (75) No. (%)"},
      {"measurement": "Anorexia G1/G2", "setting": "[3]; HCQ 800 mg (n = 15) with TMZ", "value": "5 (33) No. (%)"},
      {"measurement": "Constipation G1/G2", "setting": "[3]; HCQ 800 mg (n = 15) with TMZ", "value": "4 (27) No. (%)"}
    ]}
  ]
}
